From ChEMBL document CHEMBL1131614, “Novel calcium antagonists with both calcium overload inhibition and antioxidant activity. 1. 2-(3, 5-di-tert-butyl-4-hydroxyphenyl)-3-(aminopropyl)thiazolidinones” (J Med Chem, 1998) come the findings set out here.

Molecules are shown by their SMILES. “And” between values parts separate entries of the source, which are not always exact repeats. Equal entries are not always repeated.

Experiment [1] concerns the target T1, Seed linoleate 13S-lipoxygenase-1 (Glycine max) (UniProt P08170).
T1 sequence (whole entry): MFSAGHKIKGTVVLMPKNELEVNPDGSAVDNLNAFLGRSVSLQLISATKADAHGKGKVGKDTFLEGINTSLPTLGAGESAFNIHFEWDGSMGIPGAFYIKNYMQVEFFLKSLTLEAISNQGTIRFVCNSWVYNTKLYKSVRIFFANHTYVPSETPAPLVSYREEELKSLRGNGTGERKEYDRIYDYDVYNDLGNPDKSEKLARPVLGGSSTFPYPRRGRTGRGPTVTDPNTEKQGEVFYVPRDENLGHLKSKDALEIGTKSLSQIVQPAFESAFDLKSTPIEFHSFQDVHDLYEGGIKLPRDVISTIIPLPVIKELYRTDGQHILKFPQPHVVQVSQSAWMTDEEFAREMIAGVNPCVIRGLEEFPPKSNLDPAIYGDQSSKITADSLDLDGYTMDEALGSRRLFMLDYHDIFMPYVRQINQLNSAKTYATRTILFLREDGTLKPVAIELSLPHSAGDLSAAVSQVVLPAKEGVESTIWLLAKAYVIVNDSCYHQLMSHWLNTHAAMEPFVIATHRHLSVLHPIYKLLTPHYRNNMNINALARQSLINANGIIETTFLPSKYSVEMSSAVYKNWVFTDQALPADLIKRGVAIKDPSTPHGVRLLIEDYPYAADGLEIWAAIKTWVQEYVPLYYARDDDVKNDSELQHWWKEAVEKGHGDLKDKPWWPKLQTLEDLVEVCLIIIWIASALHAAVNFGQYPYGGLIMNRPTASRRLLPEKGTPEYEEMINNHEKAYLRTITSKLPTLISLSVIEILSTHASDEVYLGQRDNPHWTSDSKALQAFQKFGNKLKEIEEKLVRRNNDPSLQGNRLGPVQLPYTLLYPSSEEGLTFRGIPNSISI
Briefly: In vitro inhibition of rabbit LDL oxidation by soybean lipoxygenase at 5 uM. The format is functional. The essentials: (§1)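 Compound added to rabbit LDL (Havel method), then soybean lipoxygenase type-IS at 40 μg/mL final. Incubated 24 h at 37 °C in a CO2 incubator. Oxidized LDL separated by gel-permeation chromatography, and fluorescence of the LDL fraction read at ex 360/em 430 nm. Expressed as percent of control.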

The target of experiment [2] is T1, Seed linoleate 13S-lipoxygenase-1 (Glycine max). Briefly: In vitro inhibition of rabbit LDL oxidation by soybean lipoxygenase at 0.5 uM. The experiment is classed as functional. The essentials: as §1
Experiment [3] deals with Voltage-dependent L-type calcium channel subunit alpha-1C (Rattus norvegicus, UniProt P22002). Description: In vitro inhibition of K+ induced contractions of the isolated rat aorta. The experiment is classed as functional, tissue-based.
Chain of Voltage-dependent L-type calcium channel subunit alpha-1C (P22002 whole entry): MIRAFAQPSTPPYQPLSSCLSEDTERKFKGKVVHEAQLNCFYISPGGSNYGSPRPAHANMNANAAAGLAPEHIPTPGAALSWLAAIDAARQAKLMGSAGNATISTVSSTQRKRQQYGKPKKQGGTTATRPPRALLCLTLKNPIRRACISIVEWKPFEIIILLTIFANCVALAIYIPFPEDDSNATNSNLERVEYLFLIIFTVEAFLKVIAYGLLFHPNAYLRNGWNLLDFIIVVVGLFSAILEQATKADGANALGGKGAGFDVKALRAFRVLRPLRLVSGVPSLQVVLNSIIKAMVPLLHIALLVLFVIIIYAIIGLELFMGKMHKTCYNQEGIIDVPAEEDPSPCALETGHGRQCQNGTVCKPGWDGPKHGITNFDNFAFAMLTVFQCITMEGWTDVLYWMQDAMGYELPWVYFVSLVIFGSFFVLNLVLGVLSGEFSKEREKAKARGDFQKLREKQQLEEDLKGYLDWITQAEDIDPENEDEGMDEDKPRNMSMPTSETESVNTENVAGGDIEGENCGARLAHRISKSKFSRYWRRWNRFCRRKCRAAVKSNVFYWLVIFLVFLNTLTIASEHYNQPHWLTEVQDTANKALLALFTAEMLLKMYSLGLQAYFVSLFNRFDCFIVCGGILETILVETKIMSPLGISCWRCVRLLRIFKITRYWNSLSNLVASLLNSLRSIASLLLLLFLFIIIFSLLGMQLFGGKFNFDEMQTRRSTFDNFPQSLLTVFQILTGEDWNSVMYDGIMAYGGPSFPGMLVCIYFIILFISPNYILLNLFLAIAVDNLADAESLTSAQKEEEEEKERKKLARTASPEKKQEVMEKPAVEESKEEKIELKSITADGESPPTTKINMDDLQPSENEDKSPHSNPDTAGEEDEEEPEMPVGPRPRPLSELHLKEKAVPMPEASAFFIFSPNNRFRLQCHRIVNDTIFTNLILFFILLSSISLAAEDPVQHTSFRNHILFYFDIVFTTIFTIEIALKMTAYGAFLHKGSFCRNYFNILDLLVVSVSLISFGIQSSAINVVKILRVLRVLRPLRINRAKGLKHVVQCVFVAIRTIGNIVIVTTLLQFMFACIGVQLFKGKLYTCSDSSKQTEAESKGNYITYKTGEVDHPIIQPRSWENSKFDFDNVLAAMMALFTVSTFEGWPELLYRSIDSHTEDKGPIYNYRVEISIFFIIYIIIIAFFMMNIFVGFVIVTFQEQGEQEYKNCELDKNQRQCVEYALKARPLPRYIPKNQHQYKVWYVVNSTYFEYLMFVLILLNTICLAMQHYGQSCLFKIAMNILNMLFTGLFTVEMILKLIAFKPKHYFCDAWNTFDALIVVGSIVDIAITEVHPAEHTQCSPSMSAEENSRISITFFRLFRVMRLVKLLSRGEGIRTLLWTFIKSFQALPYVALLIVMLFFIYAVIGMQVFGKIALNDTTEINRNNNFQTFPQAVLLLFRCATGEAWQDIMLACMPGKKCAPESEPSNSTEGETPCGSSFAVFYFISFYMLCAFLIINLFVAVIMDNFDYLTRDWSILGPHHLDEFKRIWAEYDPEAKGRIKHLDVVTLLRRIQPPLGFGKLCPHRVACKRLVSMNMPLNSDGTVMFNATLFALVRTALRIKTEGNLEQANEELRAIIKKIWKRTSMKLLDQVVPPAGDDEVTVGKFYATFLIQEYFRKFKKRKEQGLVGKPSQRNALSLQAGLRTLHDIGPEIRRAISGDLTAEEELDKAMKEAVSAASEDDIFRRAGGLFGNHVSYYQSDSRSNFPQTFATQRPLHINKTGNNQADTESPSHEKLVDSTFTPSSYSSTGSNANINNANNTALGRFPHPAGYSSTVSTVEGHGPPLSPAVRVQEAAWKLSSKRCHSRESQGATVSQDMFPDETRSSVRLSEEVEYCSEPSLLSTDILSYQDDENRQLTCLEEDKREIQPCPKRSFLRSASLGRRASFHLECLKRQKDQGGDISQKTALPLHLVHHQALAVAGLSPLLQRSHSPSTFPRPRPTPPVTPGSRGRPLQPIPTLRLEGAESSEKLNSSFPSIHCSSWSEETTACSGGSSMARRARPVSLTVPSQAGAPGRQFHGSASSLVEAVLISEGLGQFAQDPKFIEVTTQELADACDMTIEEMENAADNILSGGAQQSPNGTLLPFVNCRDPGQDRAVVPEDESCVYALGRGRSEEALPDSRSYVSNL
The species named for experiment [4] is Rattus norvegicus. Briefly: In vitro inhibition of veratridine induced rat myocardiac cell death. The experiment is classed as functional.
Experiment [5] concerns the target T1, Seed linoleate 13S-lipoxygenase-1 (Glycine max). Briefly: In vitro inhibition of rabbit LDL oxidation by soybean lipoxygenase. The format is functional. Set-up: scale not given: the % may be the effect or the level left. The essentials: as §1

Consider `COc1ccc(CCN(C)CCCN2C(=O)CSC2c2cc(C(C)(C)C)c(O)c(C(C)(C)C)c2)cc1OC` (centres undefined), for which, in experiment [1], the LDL oxidation remaining (% of control) was 0.6%. Also, in experiment [2], the LDL oxidation, % of control amounted to 8.7%. Moreover, the IC50 in experiment [3] was found to be 0.093 µM. Moreover, the “IC>80” value in experiment [4] was 1 µM.
In the case of `CN(c1nc2ccccc2s1)C1CCN(CCCN2C(=O)CSC2c2cc(C(C)(C)C)c(O)c(C(C)(C)C)c2)CC1` (centres undefined), the LDL oxidation remaining (% of control) in experiment [1] came to 4.9%. Besides, in experiment [2], the LDL oxidation, % of control was found to be 25.8%. In addition, the half-maximal inhibitory concentration (IC50) in experiment [3] is 0.23 µM. For the same molecule, the “IC>80” value in experiment [4] stood at 1 µM.
As for `CC(C)(C)c1cc(C2SCC(=O)N2CCCN)cc(C(C)(C)C)c1O` (centres undefined), the IC50 in experiment [3] stood at 4.4 µM.
`CCOCCN(C)CCCN1C(=O)CSC1c1cc(C(C)(C)C)c(O)c(C(C)(C)C)c1` (centres undefined): in experiment [3], the IC50 came out at 0.84 µM.
For `CNCCCN1C(=O)CSC1c1cc(C(C)(C)C)c(O)c(C(C)(C)C)c1` (centres undefined), in experiment [3], the IC50 turned out to be 2.4 µM.
As for `COc1ccc([C@@H]2Sc3ccccc3N(CCN(C)C)C(=O)[C@@H]2OC(C)=O)cc1` [DILTIAZEM], the LDL oxidation remaining (% of control) in experiment [1] came to 111%. In experiment [2], this molecule displayed an LDL oxidation, % of control of 109%. The “IC>80” value in experiment [4] is more than 10 µM.
Turning to `CN(C)CCCN1C(=O)CSC1c1cc(C(C)(C)C)c(O)c(C(C)(C)C)c1` (centres undefined), the IC50 in experiment [3] was determined as 1.5 µM.
`COc1ccc(OCCN(C)CCCN2C(=O)CSC2c2cc(C(C)(C)C)c(O)c(C(C)(C)C)c2)cc1OC` (centres undefined): the half-inhibitory concentration (IC50) in experiment [3] stood at 0.18 µM. The “IC>80” value in experiment [4] turned out to be 1 µM.
For the molecule `COc1ccc(CN(C)CCCN2C(=O)CSC2c2cc(C(C)(C)C)c(O)c(C(C)(C)C)c2)cc1OC` (centres undefined), the “IC>80” value in experiment [4] is 1 µM.
On to `COc1ccc(OCCN(C)CCCN2C(=O)CSC2c2cc(C(C)(C)C)c(O)c(C(C)(C)C)c2)cc1` (centres undefined), for which, in experiment [3], the IC50 was 0.23 µM.
In the case of `CN(c1nc2ccccc2s1)C1CCN(CCCCOc2ccc(F)cc2)CC1`, in experiment [3], the IC50 came out at 0.76 µM. Besides, the “IC>80” value in experiment [4] turned out to be 0.032 µM.
`CN(CCCN1C(=O)CSC1c1cc(C(C)(C)C)c(O)c(C(C)(C)C)c1)Cc1ccccc1` (centres undefined): the IC50 in experiment [3] stood at 0.6 µM.
Turning to `CN(CCCN1C(=O)CSC1c1cc(C(C)(C)C)c(O)c(C(C)(C)C)c1)CCOc1ccc2c(c1)OCO2` (centres undefined), the LDL oxidation remaining (% of control) in experiment [1] came out at 3%. For the same molecule, the LDL oxidation, % of control in experiment [2] came to 12.9%. Also, the concentration for half-maximal inhibition (IC50) in experiment [3] amounted to 0.062 µM. Also, the “IC>80” value in experiment [4] amounted to 0.32 µM.
Consider `Cc1c(C)c2c(c(C)c1O)CC[C@@](C)(CCC[C@H](C)CCC[C@H](C)CCCC(C)C)O2`, for which the LDL oxidation remaining (% of control) in experiment [1] came to 13.2%. In experiment [2], the LDL oxidation, % of control was found to be 60.2%.
As for `Cc1cc(C(C)(C)C)c(O)c(C(C)(C)C)c1`, the Control in experiment [5] was 19.7% and 0.9%.
Take `CN(CCCN1C(=O)CSC1c1cc(C(C)(C)C)c(O)c(C(C)(C)C)c1)Cc1ccc2c(c1)OCO2` (centres undefined): in experiment [3], the IC50 came to 0.25 µM.
Regarding `CC(C)(C)c1cc(C2SCC(=O)N2CCCN2CCC(Cc3ccccc3)CC2)cc(C(C)(C)C)c1O` (centres undefined), the half-maximal inhibitory concentration (IC50) in experiment [3] was determined as 0.21 µM. Moreover, the “IC>80” value in experiment [4] was 0.32 µM.
Regarding `CN(C)CCN(C)CCCN1C(=O)CSC1c1cc(C(C)(C)C)c(O)c(C(C)(C)C)c1` (centres undefined), the IC50 in experiment [3] worked out at 1.7 µM.
On to `COc1cc2c(cc1OC)CN(CCCN1C(=O)CSC1c1cc(C(C)(C)C)c(O)c(C(C)(C)C)c1)CC2` (centres undefined), for which the IC50 in experiment [3] worked out at 0.2 µM. Also, in experiment [4], the “IC>80” value was 1 µM.
In the case of `COc1cc(OCCN(C)CCCN2C(=O)CSC2c2cc(C(C)(C)C)c(O)c(C(C)(C)C)c2)cc(OC)c1OC` (centres undefined), the half-maximal inhibitory concentration (IC50) in experiment [3] amounted to 0.3 µM.
`CN(CCCN1C(=O)CSC1c1cc(C(C)(C)C)c(O)c(C(C)(C)C)c1)CC(O)COc1ccc2c(c1)OCO2` (centres undefined): in experiment [3], the half-maximal inhibitory concentration (IC50) was determined as 0.43 µM.
`CN(CCCN1C(=O)CSC1c1cc(C(C)(C)C)c(O)c(C(C)(C)C)c1)CC1CC1` (centres undefined): the IC50 in experiment [3] worked out at 1.2 µM.
On to `CN(CCCN1C(=O)CSC1c1cc(C(C)(C)C)c(O)c(C(C)(C)C)c1)CC(O)COc1ccccc1` (centres undefined), for which the concentration for half-maximal inhibition (IC50) in experiment [3] was 0.42 µM.

Broadly, the IC50 is the midpoint of a concentration-inhibition curve.
